Like-named read-outs stand apart in the source and are kept apart here.
Assays:
[1] = system: male CD-1 mice; experiment: Mouse iron-chloride-induced arterial thrombosis model; format: in vivo
[2] = system: thrombin generation; experiment: Thrombin generation assay; format: biochemical; details: 70% human platelet-poor plasma, mean ± SD; for Cmax: read-out: Tmax EC2x (concentration of inhibitor required to double the time at which Cmax occurs)
[3] = system: male SD rats; details: rat, cited from earlier work
[4] = system: male SD rats; experiment: Inferior vena cava; format: in vivo; details: rat
[5] = system: male SD rats; experiment: Arteriovenous shunt; format: in vivo; details: rat, 3 mg/kg infusion
[6] = system: male SD rats; details: rat, cited from earlier work; remark: listed apart in the source
[7] = system: male SD rats; experiment: Platelet status in AV shunt model; format: in vivo; details: rat, vehicle approximately 20%
[8] = system: male CD-1 mice; experiment: Thrombin-induced thromboembolism mouse model; format: in vivo; details: 4.5 mg/kg IV, 30 min observation, human α-thrombin 1.75 U/g
Outline: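 Mice anaesthetised with 1:1 ketamine:xylazine. Test compound given by tail-vein injection; 30 s later human α-thrombin in PBS (1.75 U/g body weight) or PBS alone injected slowly. Mortality observed for 30 min; animals alive at 30 min scored as survivors and euthanised by cervical dislocation. Results expressed as percent survival; n = 12 per treatment group.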

[9] = system: thrombin-mediated platelet activation; experiment: In vitro platelet activation in whole blood; format: cell-based; details: read-out: EC50 inhibition of platelet activation, Mouse blood—Thrombin; 20% whole blood; mean ± SD
[10] = system: thrombin-mediated platelet activation; experiment: In vitro platelet activation in whole blood; format: cell-based; details: read-out: EC50 inhibition of platelet activation, Rat blood—Thrombin; 20% whole blood; mean ± SD
[11] = system: TF-mediated platelet activation; experiment: In vitro platelet activation in whole blood; format: cell-based, human; details: mean ± SD
[12] = system: thrombin-mediated platelet activation; experiment: In vitro platelet activation in whole blood; format: cell-based, human; details: mean ± SD

`COc1ccc(-n2nc(C(N)=O)c3c2C(=O)N(c2ccc(N4CCCCC4=O)cc2)CC3)cc1` [Apixaban, apixaban] showed an occlusion time ([1]; 6 mg/kg infusion) of over 30 min, an EC50 ([2]; read-out: Cmax EC50) of 100 ± 100 nM and an EC50 ([2]; read-out: ETP EC50) of 470 ± 10 nM. The Cmax [2] was 70 ± 40 nM, the “inhibition of thrombus formation, literature value” ([3]; 3 mg/kg/infusion) was ~ 80% and the “inhibition of thrombus formation” value ([4]; 3 mg/kg/infusion) was 90%. The “inhibition of thrombus formation” value [5] was “about 90%” and the “inhibition of thrombus formation, literature” value ([6]; ref 47 (Shumacher et al. 2010)) was “about 60%”.

`CC1CNc2c(cccc2S(=O)(=O)N[C@@H](CCCNC(=N)N)C(=O)N2CC[C@@H](C)C[C@@H]2C(=O)O)C1` (some centres unmarked) [Argatroban, argatroban] showed an occlusion time ([1]; 4 mg/kg) of over 30 min, an EC50 ([2]; read-out: Cmax EC50) of 350 ± 140 nM and an EC50 ([2]; read-out: ETP EC50) of 360 ± 162 nM. The Cmax [2] was 454 ± 240 nM, the “activated platelets (average over time points)” value ([7]; 2 mg/kg IV) was under 10% and the “treated mice in which mortality was prevented” value [8] was 91%.

`[H]/N=C(/N)c1ccc(NCc2nc3cc(C(=O)N(CCC(=O)O)c4ccccn4)ccc3n2C)cc1` [Dabigatran, dabigatran] gave an EC50 [9] of 21 ± 10 nM, an occlusion time ([1]; 0.2 mg/kg) of over 30 min and an EC50 ([2]; read-out: Cmax EC50) of 450 ± 450 nM. The EC50 ([2]; read-out: ETP EC50) was 310 ± 240 nM, the Cmax [2] was 240 ± 240 nM and the “activated platelets (average over time points)” value ([7]; 0.1 mg/kg IV) was under 10%. For the same molecule, the “EC50 in AV shunt model, literature” value [3] was ~ 0.04 mg/kg, the ED50 thrombus formation ([4]; IV administration) was 0.01 mg/kg and the EC50 [10] was 27 ± 10 nM. For the same molecule, the “ED50, value published by the manufacturer” value ([6]; IV) was 0.033 mg/kg, the EC50 ([11]; read-out: EC50 inhibition of platelet activation, Human blood (76%)—TF, 76% whole blood) was 29 ± 3 nM and the EC50 ([11]; read-out: EC50 inhibition of platelet activation, Human blood—TF, 20% whole blood) was 23 ± 6 nM. It also gave an EC50 ([12]; read-out: EC50 inhibition of platelet activation, Human blood (76%)—Thrombin, 76% whole blood) of 14 ± 1 nM and an EC50 ([12]; read-out: EC50 inhibition of platelet activation, Human blood—Thrombin, 20% whole blood) of 35 ± 10 nM.

`O=C(NC[C@H]1CN(c2ccc(N3CCOCC3=O)cc2)C(=O)O1)c1ccc(Cl)s1` [Rivaroxaban, rivaroxaban] showed an EC50 ([2]; read-out: Cmax EC50) of 100 ± 100 nM, an EC50 ([2]; read-out: ETP EC50) of 310 ± 140 nM and a Cmax [2] of 100 ± 30 nM. For the same molecule, the “EC50 in AV shunt model, literature value” [3] was 0.3 mg/kg.

Reference: article PMC7936662 (Thrombosis research, 2020)
